Only some compounds are listed: those with a hit (about 3.8% of all), similar ones and a draw of the others.
CSC inhib = cancer stem cell viability inhibitors, primary screen, luminescence; cancer stem cell-like cells viability; inhibition, % at 7.5 µM; 1.1% of 300,000 active; AID 2717, 2010; in the data active = inhibition above about 75%; tested in HMLE shEcad cells
MC4R barr agon = MC4R agonists recruiting beta-arrestin, primary screen, cell-based, luminescence, agonist arm of biased-ligand search; 0.98% of 360,000 active; Melanocortin receptor 4 (Homo sapiens), P32245; U2OS MC4R beta-arrestin complementation; percent of melanotan II response, DMSO zero; AID 540308, 2011; activation, % at 8.9 µM;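 active = activation above a per-plate cutoff, the mean activation of sample wells on that plate plus 3 SD, cut at about 8% in these data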
ANO1 block = TMEM16A chloride channel inhibitors, primary screen, cell-based, HTS; Anoctamin-1 (Mus musculus), Q8BHY3; AID 588511, 2011; 1.2% of 310,000 active; normalized B-score (activity score, 25-100; higher = stronger inhibition) at 10 µM; HEK293 TMEM16A/YFP iodide influx fluorescence, ionomycin;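 active = ratio plate-corrected score three or more library SD toward inhibition, starting fluorescence score within five deviations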;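 also: score derived from kinetic fluorescence span divided by baseline fluorescence per well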
Target sequence (Q8BHY3 whole entry, looked up): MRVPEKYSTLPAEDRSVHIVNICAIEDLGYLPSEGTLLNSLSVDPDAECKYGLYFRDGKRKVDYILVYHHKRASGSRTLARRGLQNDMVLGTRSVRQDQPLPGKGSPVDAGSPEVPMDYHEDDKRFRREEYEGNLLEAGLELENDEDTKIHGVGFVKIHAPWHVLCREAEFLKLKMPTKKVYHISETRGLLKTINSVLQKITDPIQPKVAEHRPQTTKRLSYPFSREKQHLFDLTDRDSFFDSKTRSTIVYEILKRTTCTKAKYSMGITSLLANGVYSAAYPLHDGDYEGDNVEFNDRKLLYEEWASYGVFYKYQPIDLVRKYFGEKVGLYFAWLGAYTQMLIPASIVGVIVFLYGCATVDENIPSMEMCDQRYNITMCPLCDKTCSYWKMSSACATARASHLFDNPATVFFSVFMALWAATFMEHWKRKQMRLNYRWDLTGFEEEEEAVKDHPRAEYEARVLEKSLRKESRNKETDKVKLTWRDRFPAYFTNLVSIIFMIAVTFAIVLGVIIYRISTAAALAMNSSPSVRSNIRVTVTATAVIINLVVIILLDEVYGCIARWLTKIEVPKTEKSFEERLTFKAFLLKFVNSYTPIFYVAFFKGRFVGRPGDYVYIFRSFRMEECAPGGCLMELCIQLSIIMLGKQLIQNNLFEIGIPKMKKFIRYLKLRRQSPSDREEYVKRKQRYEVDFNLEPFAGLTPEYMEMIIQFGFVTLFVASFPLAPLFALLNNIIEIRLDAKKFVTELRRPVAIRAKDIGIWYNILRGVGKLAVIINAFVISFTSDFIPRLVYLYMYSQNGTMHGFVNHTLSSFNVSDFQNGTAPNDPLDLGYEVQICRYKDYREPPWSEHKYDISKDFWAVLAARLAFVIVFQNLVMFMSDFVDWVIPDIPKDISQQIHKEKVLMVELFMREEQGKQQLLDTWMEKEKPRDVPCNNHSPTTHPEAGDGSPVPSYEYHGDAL
MC4R antag cAMP = MC4R antagonists of cAMP signaling, primary screen, cell-based, TR-FRET, antagonist arm of biased-ligand search; Melanocortin receptor 4 (Homo sapiens), P32245; MC4R-expressing cells, MTII-stimulated cAMP, LANCE TR-FRET; inhibition, % at 6.5 µM; 0.48% of 360,000 active;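 active = inhibition above its plate's cutoff, the mean of tested wells on that plate plus 3 SD, cut at about 29% in these data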;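 also: 0% = Melanotan II alone and 100% = Melanotan II plus saturating MCL0020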
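Assay system: U2OS cells stably expressing human melanocortin 4 receptor (MC4R) / Dosing: 6.5 µM / Timing: compound 30 min, challenge 1 h, detection 1 h / Measured by: Eu-cAMP/anti-cAMP TR-FRET, emission 671 nm / Replicates: singlicate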
ANO1 activ = TMEM16A chloride channel activators or potentiators, primary screen, cell-based, HTS; 0.3% of 340,000 active; B-score at 10 µM; HEK293 TMEM16A/YFP-H148Q/I152L, iodide quench fluorescence; stronger effect = lower value; Anoctamin-1 (Mus musculus), Q8BHY3;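 active = fluorescence-ratio B-score plate-corrected deviation score at least 3 library SD below zero, with starting fluorescence score within 5 deviations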;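 also: channel opened by trigger with iodide after compound preincubation; score built on the fluorescence ratio of max minus min over baseline; more negative score means more quench and so TMEM16A activation or potentiation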
Beta cell apopt = inhibitors of cytokine-induced beta cell apoptosis, primary screen, luminescence; 0.8% of 300,000 active; protection from apoptosis, % (test concentration not listed); INS-1E cytokine-induced death, ATP luminescence, 48 h; percent of positive-control rescue, neutral wells zero; AID 435005, 2010;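 active = Every replicate reaches about 75%, or at least half do and their mean reaches it too, limit read from the data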;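 also: 0% = cytokine-treated negative control wells and 100% = positive control rescue; higher means more ATP so stronger rescue from cytokine killing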
Starred values were filed as active, the others as inactive; i = inactive; · = no result shown; + = active, no number.

SMILES | CSC inhib | MC4R barr agon | ANO1 block | MC4R antag cAMP | ANO1 activ | Beta cell apopt
CC(Sc1nnc(-c2cccnc2)n1N)C(=O)Nc1ccc2c(c1)OCCO2 (stereo unspecified) | · | -3 | · | -2 | i | ·
Cc1ccc(S(=O)(=O)CCC(=O)OCCOc2cccc(Br)c2)cc1 | -12 | 0 | · | 6 | i | -3
Cc1noc(C)c1NC(=O)Nc1cccc2c1O[C@H](CN(C)S(=O)(=O)c1cn(C)cn1)[C@@H](C)CN([C@H](C)CO)C2=O | -1 | 1 | · | -1 | · | 1
Cn1nnnc1Sc1ncnc2scc(-c3cccc(Br)c3)c12 | 89* | -1 | · | -4 | i | -13
COc1cc(CNCCc2c[nH]c3ccccc23)ccc1OCc1ccc(F)cc1 | + | 9.2* | i | -2 | i | 31
O=C(NCc1ccccc1Cl)c1ccc(S(=O)(=O)N2CCCC2)cc1 | · | 0 | · | 2 | i | ·
CSc1ccccc1NC(=O)CN(C)CC(=O)NCc1ccccc1 | -6 | -3 | i | 2 | i | -3
CC(C)Sc1snnc1-c1ccccc1 | -8 | 8.9* | i | -5 | i | -3
CCn1c(=O)c([N+](=O)[O-])c(N2CCN(Cc3ccc4c(c3)OCO4)CC2)c2ccccc21 | -4 | -1 | i | -7 | i | 129*
O=C(Nc1ccc(Cl)cc1)Nc1ccccc1Sc1ncc([N+](=O)[O-])s1 | 84* | -2 | i | -7 | i | 23
O=S(=O)(Nc1ccc(-n2cccc2)cc1)c1ccc(Cl)c(Cl)c1 | 84* | 6 | i | -4 | i | 2
COc1cccc(-c2nc(CS(=O)(=O)CC(=O)NC3CCCCCC3)c(C)o2)c1 | -9 | 0 | i | 6 | i | -2
O=C1OC[C@H](Cc2ccc3c(c2)OCO3)/C1=C\c1ccc2c(c1)OCO2 | -10 | 0 | 25* | 0 | i | 33
Cc1[nH]c2ccccc2c1C(=O)/C=C/c1ccccc1 | 3 | -1 | 100* | -6 | i | -3
COc1ccc(-c2nc3ccc(C)cn3c2NCc2ccccc2)cc1SC1CCCCC1 | -10 | 1 | i | 13 | i | 99*
COC(=O)[C@H](CC(C)C)N(Cc1ccccc1)S(=O)(=O)N(Cc1ccc(OC)cc1)[C@@H](CC(C)C)C(=O)OC | 10 | -1 | · | 1 | i | 116*
COc1ccc(NC(=O)C2(C)CCCN2C(=O)C(C)C)cc1OC (stereo unspecified) | · | 2 | · | 9 | · | ·
C=CCc1ccc(OCC(O)COc2ccc(CC=C)cc2OC)c(OC)c1 | 26 | 8.7* | i | 12 | i | -6
Cc1ccccc1-n1nc2c(c1NC(=O)CC(C)C)CS(=O)C2 (stereo unspecified) | -9 | -2 | i | 2 | i | 4
CCCn1c(NCc2ccccc2NS(=O)(=O)c2ccc(C)cc2)nc2ccccc21 | 75* | 0 | i | -2 | i | 17
O=C(COc1ccc2ccccc2c1)Nc1cccc(C(=O)Nc2ccccc2C(=O)O)c1 | 58 | 0 | i | 7 | i | -3
O=C(N/N=C/c1sc2ccccc2c1O)c1cccc2ccccc12 | 97* | -4 | i | 0 | i | 97*
CCOC(=O)/C(=N/Nc1ccc(OC)cc1)N1CCCc2ccccc21 | 75* | -1 | i | 6 | i | 7
CC(=O)Nc1nc2[nH]ccc2c(=O)[nH]1 | · | -1 | · | -1 | · | ·
CCOc1ccc(S(=O)(=O)N(C)c2ccc(OCC(=O)Nc3nc4ccccc4s3)cc2)cc1 | 9 | 0 | i | 12 | i | 92*
SMILES | CSC inhib | MC4R barr agon | ANO1 block | MC4R antag cAMP | ANO1 activ | Beta cell apopt
c1ccc(C[n+]2c(-c3ccccc3)csc2Nc2ccccc2)cc1 | 83* | -4 | i | 15 | i | 11
CC(C)(C)S(=O)(=O)N1C[C@@H]2C(=CC[C@H]3C(=O)N(c4ccccc4)C(=O)[C@@H]23)[C@@H]1CCO | · | 0 | · | 0 | · | ·
CC1=NN(c2ccc(C(=O)O)cc2)C(=O)/C1=C/c1ccc(-c2ccccc2F)o1 | 32 | -2 | 100* | 23 | i | -15
Cc1cc(Nc2ccccc2)nn1C(=O)c1ccc(Br)cc1 | 2 | -2 | i | 7 | i | -1
CCN1CCN(c2ccc(NC(=O)CC3OC(=O)c4ccccc43)cc2C)CC1 (stereo unspecified) | · | -1 | · | -3 | · | ·
COc1cccc(-c2nn(C)c3sc(C(=O)N4CCOCC4)cc23)c1 | -4 | 0 | i | 11 | i | ·
COc1ccc(Cl)cc1CN1C(=O)C(Cc2ccccc2)ON=C1C (stereo unspecified) | · | 0 | · | 15 | · | ·
CCN=c1scc(-c2ccc3c(c2)NC(=O)CO3)n1N=C1CCCC1 | 0 | 0 | 100* | 9 | i | 3
CC(C)Cn1nc(C(=O)NCc2ccccc2CN2CCCC2)c2ccccc2c1=O | 17 | -4 | · | 0 | i | -3
CCOc1cc(/C=N/O)cc(Br)c1OCC | -2 | -2 | i | -5 | i | -8
COc1ccc(-c2csc(NC(=S)NC(=O)/C=C/c3ccco3)n2)cc1Br | 79* | -1 | i | -18 | i | 8
COc1cc(/C=N\NC(=O)CNC(=O)C2COc3ccccc3O2)ccc1O (stereo unspecified) | 12 | -1 | i | -4 | i | 3
Cc1cccc(NC(=S)N/N=C/c2cccc(O)c2)c1C | 80* | -2 | i | -6 | i | 2
Cc1cc(-c2ccc(C(C)C)c(S(=O)(=O)N3CCC(C)CC3)c2)on1 | 49 | -4 | i | 14 | i | 7
CC(C)C[C@H](NC(=O)c1nc[nH]c1C(=O)NCCCCCN)C(=O)OCc1ccccc1 | -4 | -1 | · | -2 | i | -2
COc1cc(/C=C/C(=O)OCC(=O)Nc2cc(S(=O)(=O)N(C)C)ccc2Cl)ccc1O | 1 | 8.9* | i | 14 | i | -4
CCOC(=O)Cc1cc(-c2ccc(O)cc2)nc2ccc3ccccc3c12 | 58 | 8.4* | i | -3 | i | 0
CCCCCCc1cc2cc(C(=O)NCc3ccccc3)c(=N)oc2cc1O | 27 | 6 | i | 3 | i | 16
CCOC(=O)C1=C(C)N=c2s/c(=C\c3ccc(O)c([N+](=O)[O-])c3)c(=O)n2C1c1ccccc1OC (stereo unspecified) | 51 | 0 | 100* | 3 | i | 31
CCC1CCCCN1C(=O)CCS(=O)(=O)c1ccccc1 (stereo unspecified) | -11 | -1 | i | 8 | i | -3
Cc1ccc(S(=O)(=O)N2CCC(=O)N(C(COCc3ccc(Cl)cc3Cl)Cc3ccccc3)CC2)cc1 (stereo unspecified) | 21 | -1 | i | 12 | -29* | 19
